Here are results for eight compounds from ChEMBL document CHEMBL1154447, “Synthesis, antimicrobial activity, pharmacophore analysis of some new 2-(substitutedphenyl/benzyl)-5-[(2-benzofuryl)carboxamido]benzoxazoles” (2008).

Converted amounts (≈) assume the structure as drawn.

Holding throughout (assay type): functional
The test system of test [1] is Escherichia coli. In words: Antibacterial activity against Escherichia coli isolate containing extended spectrum beta lactamase after 24 hrs by twofold serial dilution technique. In a few lines: (§1)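 Broth microdilution in Mueller-Hinton broth. Isolates were subcultured overnight on MHA at 37 °C and passaged at least twice. McFarland 0.5 cultures […] were diluted to 10⁵ cfu/ml, giving 10⁴ cfu/ml per well, over two-fold compound dilutions. Plates were incubated at 37 °C in a humid chamber for 24 h. MIC was the lowest concentration completely inhibiting macroscopic growth. Triplicate per run.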

For test [2], the system named is Staphylococcus aureus. The test is described as follows: Antibacterial activity against methicillin-resistant Staphylococcus aureus isolate after 24 hrs by twofold serial dilution technique. The gist of the method:
(§2)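 Broth microdilution in Mueller-Hinton broth. Strains were subcultured overnight on MHA at 37 °C and passaged at least twice. McFarland 0.5 cultures […] were diluted to 10⁵ cfu/ml, giving 10⁴ cfu/ml per well, against two-fold dilutions from 1000 to 0.06. Solvent and medium controls were included. Plates were held at 37 °C in a humid chamber for 24 h, in triplicate. MIC is the lowest concentration with no macroscopic growth.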

In test [3] the test system is Klebsiella pneumoniae. In words: Antibacterial activity against Klebsiella pneumoniae isolate containing extended spectrum beta lactamase after 24 hrs by twofold serial dilution technique. The gist of the method: as §1
The test system of test [4] is Bacillus subtilis. In words: Antibacterial activity against Bacillus subtilis ATCC 6633 after 24 hrs by twofold serial dilution technique. The gist of the method:
as §2

The test system of test [5] is Klebsiella pneumoniae. In words: Antibacterial activity against Klebsiella pneumoniae RSHM 574 after 24 hrs by twofold serial dilution technique. In a few lines: as §1
The subject of test [6] is Pseudomonas aeruginosa. The test is described as follows: Antibacterial activity against Pseudomonas aeruginosa […] after 24 hrs by twofold serial dilution technique. In a few lines:
as §1

In test [7] the test system is Bacillus subtilis. In words: Antibacterial activity against ceftriaxone-resistant Bacillus subtilis isolate after 24 hrs by twofold serial dilution technique. The gist of the method: as §2
The test system of test [8] is Pseudomonas aeruginosa. In words: Antibacterial activity against gentamicin-resistant Pseudomonas aeruginosa isolate after 24 hrs by twofold serial dilution technique. In a few lines: as §2
Test [9] concerns Escherichia coli. In words: Antibacterial activity against Escherichia coli ATCC 25922 after 24 hrs by twofold serial dilution technique. In a few lines: as §1
Test [10] concerns Staphylococcus aureus. The test is described as follows: Antibacterial activity against Staphylococcus aureus ATCC 25923 after 24 hrs by twofold serial dilution technique. The gist of the method:
as §1

Test [11] concerns Candida albicans. The test is described as follows: Antifungal activity against biofilm-positive Candida albicans isolate after 48 hrs by twofold serial dilution technique. The gist of the method: (§3)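 Yeasts were subcultured on SDA at 35 °C for 24-48 h and passaged twice. Broth microdilution followed CLSI M27-A in RPMI-1640 with L-glutamine, MOPS-buffered to pH 7. Inoculum was McFarland 0.5 (10⁶ cfu/ml) diluted to 10⁴ cfu/ml, giving 10³ cfu/ml per well. Incubated at 35 °C in a humid chamber and read at 48 h as the lowest concentration with no macroscopic growth. Triplicate per run.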

Test [12] concerns Candida albicans. The test is described as follows: Antifungal activity against Candida albicans ATCC 10231 after 48 hrs by twofold serial dilution technique. The following applies: ATCC 10231, 48 h. The gist of the method: as §3
A further test relates to Pichia kudriavzevii. The test is described as follows: Antifungal activity against Candida krusei ATCC 6258 after 48 hrs by twofold serial dilution technique. The following applies: ATCC 6258, 48 h. The gist of the method: as §3

As for `CC1(C)S[C@@H]2[C@H](NC(=O)[C@H](N)c3ccccc3)C(=O)N2[C@H]1C(=O)O.O.O.O` [AMPICILLIN TRIHYDRATE], the MIC against Escherichia coli [1] was over 15.6 µg/mL; against Staphylococcus aureus [2], 1.9 µg/mL; with Klebsiella pneumoniae [3], 15.6 µg/mL; against Bacillus subtilis [4] (ATCC 6633, 24 h), 0.48 µg/mL; against Klebsiella pneumoniae [5], 0.48 µg/mL; in the test on Pseudomonas aeruginosa [6] it was over 500 µg/mL. Further, the MIC was 0.48 µg/mL with Bacillus subtilis [7]; over 500 µg/mL in the test with Pseudomonas aeruginosa [8]; 3.9 µg/mL in the test with Escherichia coli [9] (ATCC 25922, 24 h); 0.48 µg/mL with Staphylococcus aureus [10] (ATCC 25923, 24 h).

Turning to `O=C(Nc1ccc2oc(Cc3ccccc3)nc2c1)c1cc2ccccc2o1`, the MIC in the test with Escherichia coli [1] is 62.5 µg/mL (≈ 170 µM); in the test on Staphylococcus aureus [2], 62.5 µg/mL (≈ 170 µM); in the test with Candida albicans [11], 31.2 µg/mL (≈ 84.8 µM); with Klebsiella pneumoniae [3] it was 62.5 µg/mL (≈ 170 µM); with Candida albicans [12], 62.5 µg/mL (≈ 170 µM); against Pichia kudriavzevii, 31.2 µg/mL (≈ 84.8 µM). The MIC in the test with Bacillus subtilis [4] (ATCC 6633, 24 h) was found to be 125 µg/mL (≈ 339 µM); against Klebsiella pneumoniae [5] it was 62.5 µg/mL (≈ 170 µM); in the test on Pseudomonas aeruginosa [6] it was 31.2 µg/mL (≈ 84.8 µM); in the test on Bacillus subtilis [7], 125 µg/mL (≈ 339 µM); in the test with Pseudomonas aeruginosa [8], 62.5 µg/mL (≈ 170 µM); in the test on Escherichia coli [9] (ATCC 25922, 24 h) it was 62.5 µg/mL (≈ 170 µM). The compound also yielded an MIC in the test on Staphylococcus aureus [10] (ATCC 25923, 24 h) of 125 µg/mL (≈ 339 µM).

With `O=C(Nc1ccc2oc(Cc3ccc(F)cc3)nc2c1)c1cc2ccccc2o1`, the MIC in the test on Escherichia coli [1] worked out at 125 µg/mL (≈ 324 µM); with Staphylococcus aureus [2] it was 62.5 µg/mL (≈ 162 µM); in the test on Candida albicans [11], 62.5 µg/mL (≈ 162 µM); with Klebsiella pneumoniae [3] it was 125 µg/mL (≈ 324 µM); against Candida albicans [12], 62.5 µg/mL (≈ 162 µM); in the test on Pichia kudriavzevii, 250 µg/mL (≈ 647 µM). Also, the MIC stood at 125 µg/mL (≈ 324 µM) in the test with Bacillus subtilis [4] (ATCC 6633, 24 h); 62.5 µg/mL (≈ 162 µM) against Klebsiella pneumoniae [5]; 62.5 µg/mL (≈ 162 µM) with Pseudomonas aeruginosa [6]; 125 µg/mL (≈ 324 µM) in the test on Bacillus subtilis [7]; 125 µg/mL (≈ 324 µM) with Pseudomonas aeruginosa [8]; 62.5 µg/mL (≈ 162 µM) against Escherichia coli [9] (ATCC 25922, 24 h). Also, the MIC with Staphylococcus aureus [10] (ATCC 25923, 24 h) amounted to 125 µg/mL (≈ 324 µM).

Regarding `CCc1ccc(-c2nc3cc(NC(=O)c4cc5ccccc5o4)ccc3o2)cc1`, the MIC with Escherichia coli [1] was 125 µg/mL (≈ 327 µM); in the test with Staphylococcus aureus [2] it was 62.5 µg/mL (≈ 163 µM); with Candida albicans [11], 62.5 µg/mL (≈ 163 µM); with Klebsiella pneumoniae [3], 125 µg/mL (≈ 327 µM); with Candida albicans [12], 62.5 µg/mL (≈ 163 µM); in the test on Pichia kudriavzevii, 125 µg/mL (≈ 327 µM). Moreover, the MIC was determined as 500 µg/mL (≈ 1310 µM) in the test with Bacillus subtilis [4] (ATCC 6633, 24 h); 62.5 µg/mL (≈ 163 µM) in the test on Klebsiella pneumoniae [5]; 62.5 µg/mL (≈ 163 µM) in the test on Pseudomonas aeruginosa [6]; 125 µg/mL (≈ 327 µM) in the test on Bacillus subtilis [7]; 62.5 µg/mL (≈ 163 µM) in the test on Pseudomonas aeruginosa [8]; 62.5 µg/mL (≈ 163 µM) in the test on Escherichia coli [9] (ATCC 25922, 24 h). In the test on Staphylococcus aureus [10] (ATCC 25923, 24 h), this compound came in with an MIC of 125 µg/mL (≈ 327 µM).

As to `CO[C@H]1/C=C/O[C@@]2(C)Oc3c(C)c(O)c4c(O)c(c(/C=N/N5CCN(C)CC5)c(O)c4c3C2=O)NC(=O)/C(C)=C\C=C\[C@H](C)[C@H](O)[C@@H](C)[C@@H](O)[C@@H](C)[C@H](OC(C)=O)[C@@H]1C` [RIFAMPIN], the MIC against Escherichia coli [1] is 3.9 µg/mL (≈ 4.74 µM); against Staphylococcus aureus [2], 0.9 µg/mL (≈ 1.09 µM); in the test with Klebsiella pneumoniae [3], 7.8 µg/mL (≈ 9.48 µM); in the test on Bacillus subtilis [4] (ATCC 6633, 24 h), 0.12 µg/mL (≈ 0.146 µM); against Klebsiella pneumoniae [5], 1.9 µg/mL (≈ 2.31 µM); against Pseudomonas aeruginosa [6] it was over 500 µg/mL. Also, the MIC against Bacillus subtilis [7] was 3.9 µg/mL (≈ 4.74 µM); against Pseudomonas aeruginosa [8], over 500 µg/mL; with Escherichia coli [9] (ATCC 25922, 24 h), 1.9 µg/mL (≈ 2.31 µM); in the test on Staphylococcus aureus [10] (ATCC 25923, 24 h), 0.06 µg/mL (≈ 0.0729 µM).

`O=C(Nc1ccc2oc(Cc3ccc(Br)cc3)nc2c1)c1cc2ccccc2o1`: the MIC turned out to be 125 µg/mL (≈ 279 µM) against Escherichia coli [1]; 62.5 µg/mL (≈ 140 µM) in the test with Staphylococcus aureus [2]; 62.5 µg/mL (≈ 140 µM) with Candida albicans [11]; 62.5 µg/mL (≈ 140 µM) against Klebsiella pneumoniae [3]; 62.5 µg/mL (≈ 140 µM) in the test on Candida albicans [12]; 62.5 µg/mL (≈ 140 µM) in the test with Pichia kudriavzevii. The MIC worked out at 125 µg/mL (≈ 279 µM) with Bacillus subtilis [4] (ATCC 6633, 24 h); 62.5 µg/mL (≈ 140 µM) in the test on Klebsiella pneumoniae [5]; 31.2 µg/mL (≈ 69.9 µM) with Pseudomonas aeruginosa [6]; 125 µg/mL (≈ 279 µM) against Bacillus subtilis [7]; 15.6 µg/mL (≈ 34.9 µM) against Pseudomonas aeruginosa [8]; 62.5 µg/mL (≈ 140 µM) in the test with Escherichia coli [9] (ATCC 25922, 24 h). In the test on Staphylococcus aureus [10] (ATCC 25923, 24 h), this compound returned an MIC of 125 µg/mL (≈ 279 µM).

As to `O=C(Nc1ccc2oc(-c3ccccc3)nc2c1)c1cc2ccccc2o1`, the MIC against Escherichia coli [1] came to 125 µg/mL (≈ 353 µM); with Staphylococcus aureus [2], 62.5 µg/mL (≈ 176 µM); against Candida albicans [11], 62.5 µg/mL (≈ 176 µM); with Klebsiella pneumoniae [3] it was 125 µg/mL (≈ 353 µM); against Candida albicans [12] it was 62.5 µg/mL (≈ 176 µM); in the test with Pichia kudriavzevii it was 62.5 µg/mL (≈ 176 µM). The MIC in the test with Bacillus subtilis [4] (ATCC 6633, 24 h) was 125 µg/mL (≈ 353 µM); with Klebsiella pneumoniae [5], 62.5 µg/mL (≈ 176 µM); against Pseudomonas aeruginosa [6], 62.5 µg/mL (≈ 176 µM); against Bacillus subtilis [7] it was 250 µg/mL (≈ 705 µM); in the test on Pseudomonas aeruginosa [8] it was 62.5 µg/mL (≈ 176 µM); against Escherichia coli [9] (ATCC 25922, 24 h), 62.5 µg/mL (≈ 176 µM). Moreover, in the test with Staphylococcus aureus [10] (ATCC 25923, 24 h), the MIC was 62.5 µg/mL (≈ 176 µM).

For GENTAMICIN, the MIC is 15.6 µg/mL against Escherichia coli [1]; 7.8 µg/mL in the test with Staphylococcus aureus [2]; 7.8 µg/mL against Klebsiella pneumoniae [3]; 0.24 µg/mL against Bacillus subtilis [4]; 0.24 µg/mL in the test with Klebsiella pneumoniae [5]; 31.2 µg/mL in the test on Pseudomonas aeruginosa [6]. Also, the MIC against Bacillus subtilis [7] came to 0.12 µg/mL; with Pseudomonas aeruginosa [8] it was 62.5 µg/mL; against Escherichia coli [9], 0.48 µg/mL; in the test with Staphylococcus aureus [10] it was 0.48 µg/mL.
